# Experimental data gathered from unrelated publications.
# Lines come from different studies, so protocols differ.
SMILES,organism,test,test system,conditions,endpoint,value
COc1ccc(CN2C[C@H]3CC[C@@H]4[C@](C)(COC(C)=O)[C@H](OC(C)=O)CC[C@@]4(C)[C@@H]3C[C@@H]2C2=CCOC2=O)cc1,unidentified human coronavirus,cytopathic effect,MRC5,"25 µM, 72 h",inhibition,5.1%
[N-]=[N+]=Nc1nc(N=[N+]=[N-])c2ncn([C@@H]3O[C@H](COC(=O)c4ccccc4)[C@@H](F)[C@@H]3F)c2n1,Hepatitis C virus,"viral replication, inhibitor",Huh-7,replicon,EC50,> 10000 nM
Cc1c(NC(=O)CC2=NC(=O)CS2)c(=O)n(-c2ccccc2)n1C,Acinetobacter baumannii,"microbial growth, well diffusion",,100000 µg/mL,inhibition zone,26 mm
CCCCCCC/C=C/C(=O)N1C(=O)/C(=C(/C)O)C(=O)C1CCC(=O)O (centres unmarked),Proteus mirabilis,microbial growth,ATCC25933,,MIC,> 200 µg/mL
O=C(CNc1nc(NS(=O)(=O)c2ccccc2)ncc1-c1nc2ccccc2s1)c1ccc(Br)cc1,Enterovirus B,plaque formation,"BGM, B4",,IC50,84 µg/mL
CC(=O)OC[C@@]1(C)[C@H]2CC[C@@H]3CN(Cc4ccc(O)cc4)[C@@H](C4=CCOC4=O)C[C@H]3[C@]2(C)CC[C@H]1OC(C)=O,unidentified human coronavirus,cytopathic effect,MRC5,"25 µM, 72 h",inhibition,50.4%
COc1nc(OC)c2ncn([C@@H]3O[C@H](CO)[C@@H](F)[C@@H]3F)c2n1,Hepatitis C virus,"viral replication, inhibitor",Huh-7,replicon,EC50,> 10000 nM
O=C(CNc1nc(NS(=O)(=O)c2ccccc2)ncc1-c1nc2ccccc2s1)c1ccc(Cl)cc1,Enterovirus B,plaque formation,"BGM, B4",,IC50,92 µg/mL
CCOC(=O)N[C@@H](C(=O)N1CCC[C@@H]1C(=O)Nc1cccc(C#CC#Cc2cccc(NC(=O)[C@H]3CCCN3C(=O)[C@H](NC(=O)OCC)C(C)C)c2)c1)C(C)C,Hepatitis C virus,"viral replication, inhibitor, luciferase","Huh-5-2, GETYPE1B","72 h, replicon",EC50,> 10000 nM
CCOC(=O)c1c(N)csc1-c1cn(-c2ccccc2)nc1-c1ccccc1,Acinetobacter baumannii,"microbial growth, well diffusion",,100000 µg/mL,inhibition zone,20 mm
COc1nc(Cl)nc2c1ncn2[C@@H]1O[C@H](CO)[C@@H](F)[C@@H]1F,Hepatitis C virus,"viral replication, inhibitor",Huh-7,replicon,EC50,> 10000 nM
C[C@]1(CO)[C@H]2CC[C@@H]3CN(Cc4ccc(F)c(Cl)c4)[C@@H](C4=CCOC4=O)C[C@H]3[C@]2(C)CC[C@H]1O,unidentified human coronavirus,cytopathic effect,MRC5,"25 µM, 72 h",inhibition,20%
CCOC(=O)N[C@H](CC(C)C)C(=O)N1CCC[C@@H]1C(=O)Nc1cccc(C#CC#Cc2cccc(NC(=O)[C@H]3CCCN3C(=O)[C@@H](CC(C)C)NC(=O)OCC)c2)c1,Hepatitis C virus,"viral replication, inhibitor, luciferase","Huh-5-2, GETYPE1B","72 h, replicon",EC50,410 nM
CCCCCCC/C=C/C(=O)N1C(=O)/C(=C(/C)O)C(=O)C1CCCCN (centres unmarked),Proteus mirabilis,microbial growth,ATCC25933,,MIC,> 200 µg/mL
COc1ccc(CN2C[C@H]3CC[C@@H]4[C@](C)(CO)[C@H](O)CC[C@@]4(C)[C@@H]3C[C@@H]2C2=CCOC2=O)cc1,unidentified human coronavirus,cytopathic effect,MRC5,"25 µM, 72 h",inhibition,1.9%
N#CC(=Cc1ccccc1O)C1=NC(=O)C(=Cc2cn(-c3ccccc3)nc2-c2ccccc2)S1,Acinetobacter baumannii,"microbial killing, broth dilution",,,MBC,0.25 µg/mL
CCOC(=O)N[C@H](CC(C)C)C(=O)N1CCC[C@@H]1C(=O)Nc1ccc(C#CC#Cc2ccc(NC(=O)[C@H]3CCCN3C(=O)[C@@H](CC(C)C)NC(=O)OCC)cc2)cc1,Hepatitis C virus,"viral replication, inhibitor, luciferase","Huh-5-2, GETYPE1B","72 h, replicon",EC50,> 10000 nM
CCCN1C[C@H]2CC[C@@H]3[C@](C)(COC(C)=O)[C@H](OC(C)=O)CC[C@@]3(C)[C@@H]2C[C@@H]1C1=CCOC1=O,unidentified human coronavirus,cytopathic effect,MRC5,"25 µM, 72 h",inhibition,45.8%
Nc1nc2c(ncn2[C@@H]2O[C@H](CO)[C@@H](F)[C@@H]2F)c(=O)[nH]1,Hepatitis C virus,"viral replication, inhibitor",Huh-7,replicon,EC90,> 10 µM
CN[C@H](CC(C)C)C(=O)N[C@H]1C(=O)N[C@@H](CC(N)=O)C(=O)N[C@H]2C(=O)N[C@H]3C(=O)N[C@H](C(=O)N[C@H](C(=O)O)c4cc(O)cc(O)c4-c4cc3ccc4O)[C@H](O)c3ccc(c(Cl)c3)Oc3cc2cc(c3O[C@@H]2O[C@H](CO)[C@@H](O)[C@H](O)[C@H]2O[C@H]2C[C@](C)(N)[C@H](O)[C@H](C)O2)Oc2ccc(cc2Cl)[C@H]1O,Acinetobacter baumannii,"microbial killing, broth dilution",BAA747,,MBC,> 128 µM
C[C@@]12COCO[C@@H]1CC[C@]1(C)[C@@H]2CC[C@@H]2CN(Cc3ccccc3)[C@@H](C3=CCOC3=O)C[C@H]21,unidentified human coronavirus,cytopathic effect,MRC5,"25 µM, 72 h",inhibition,9.5%
N#CC(=Cc1cn(-c2ccccc2)nc1-c1ccccc1)C1=NC(=O)CS1,Acinetobacter baumannii,"microbial killing, broth dilution",,,MBC,0.5 µg/mL
Nc1ncnc2c1c([N+](=O)[O-])cn2[C@@H]1C=C(CO)[C@@H](O)[C@H]1O,Hepatitis C virus,"viral replication, inhibitor, luciferase",Huh7 ET,"20 µM, replicon",inhibition,31.5%
CCCCCCC/C=C/C(=O)N1C(=O)/C(=C(\O)c2ccc(F)cc2)C(=O)C1CC(C)C (centres unmarked),Proteus mirabilis,microbial growth,ATCC25933,,MIC,> 200 µg/mL
COC(=O)N[C@H](CC(C)C)C(=O)N1CCC[C@H]1C(=O)Nc1cccc(C#CC#Cc2cccc(NC(=O)[C@@H]3CCCN3C(=O)[C@@H](CC(C)C)NC(=O)OC)c2)c1,Hepatitis C virus,"viral replication, inhibitor, luciferase","Huh-5-2, GETYPE1B","72 h, replicon",EC50,0.0686 nM
Cc1ccc(-c2nn(-c3ccccc3)cc2C=c2sc(=CC#N)[nH]c2=O)cc1,Acinetobacter baumannii,"microbial growth, well diffusion",,100000 µg/mL,inhibition zone,14 mm
CCOC(=O)N[C@@H](C(=O)N1CCC[C@H]1C(=O)Nc1ccc(C#CC#Cc2ccc(NC(=O)[C@@H]3CCCN3C(=O)[C@H](NC(=O)OCC)C(C)C)cc2)cc1)C(C)C,Hepatitis C virus,"viral replication, inhibitor, luciferase","Huh-5-2, GETYPE1B","72 h, replicon",EC50,267 nM
CC(=O)OC[C@@]1(C)[C@H]2CC[C@@H]3CN(Cc4cccc5ccccc45)[C@@H](C4=CCOC4=O)C[C@H]3[C@]2(C)CC[C@H]1OC(C)=O,unidentified human coronavirus,cytopathic effect,MRC5,"25 µM, 72 h",inhibition,106%
Nc1nc(NS(=O)(=O)c2ccccc2)ncc1-c1nc2ccccc2s1,Enterovirus B,plaque formation,"BGM, B4",,IC50,85 µg/mL
Nc1nc(N)c2ncn([C@@H]3O[C@H](CO)[C@@H](F)[C@@H]3F)c2n1,Hepatitis C virus,"viral replication, inhibitor",Huh-7,replicon,EC90,> 10 µM
CCCCCCC/C=C/C(=O)N1C(=O)/C(=C(\O)CCCC)C(=O)C1CC(C)C (centres unmarked),Proteus mirabilis,microbial growth,ATCC25933,,MIC,> 200 µg/mL
COC(=O)N[C@H](C(=O)N1CCC[C@H]1C(=O)Nc1cccc(C#CC#Cc2cccc(NC(=O)[C@@H]3CCCN3C(=O)[C@@H](NC(=O)OC)C(C)C)c2)c1)C(C)C,Hepatitis C virus,"viral replication, inhibitor, luciferase","Huh-5-2, GETYPE1B","72 h, replicon",EC50,0.121 nM
O=C(Nc1ccccc1-c1ccc(F)c(F)c1)c1nccnc1C(F)(F)F,Venturia nashicola,microbial growth,,,EC50,0.8 µg/mL
CC1(C)OC[C@@]2(C)[C@H]3CC[C@@H]4CN(Cc5ccc(F)c(Cl)c5)[C@@H](C5=CCOC5=O)C[C@H]4[C@]3(C)CC[C@H]2O1,unidentified human coronavirus,cytopathic effect,MRC5,"25 µM, 72 h",inhibition,51.6%
N#CC(=Cc1ccc(Cl)cc1)C1=NC(=O)C(=Cc2cn(-c3ccccc3)nc2-c2ccccc2)S1,Acinetobacter baumannii,"microbial growth, well diffusion",,100000 µg/mL,inhibition zone,20 mm
Cc1cn([C@H]2C[C@H](N=[N+]=[N-])[C@@H](CO)O2)c(=O)[nH]c1=O,Hepatitis C virus,"viral replication, inhibitor",Huh-7,replicon,EC50,> 10000 nM
CCCCCCC/C=C/C(=O)N1C(=O)/C(=C(\O)c2ccc(O)cc2)C(=O)C1CC(C)C (centres unmarked),Proteus mirabilis,microbial growth,ATCC25933,,MIC,> 200 µg/mL
O=C(OC[C@H]1O[C@H](n2cnc3c(Cl)nc(Cl)nc32)[C@@H](F)[C@@H]1F)c1ccccc1,Hepatitis C virus,"viral replication, inhibitor",Huh-7,replicon,EC50,< 10000 nM
CCOC(=O)C=c1[nH]c(=O)c(=Cc2cn(-c3ccccc3)nc2-c2ccc(C)cc2)s1,Acinetobacter baumannii,"microbial growth, well diffusion",,100000 µg/mL,inhibition zone,11 mm
COC(=O)N[C@H](C(=O)N1CCC[C@H]1c1nc(-c2ccc(-c3ccc(-c4c[nH]c([C@@H]5CCCN5C(=O)[C@@H](NC(=O)OC)C(C)C)n4)cc3)cc2)c[nH]1)C(C)C,Hepatitis C virus,"viral replication, inhibitor, luciferase",GETYPE4A,replicon,EC50,0.021 nM
Nc1nc(Cl)c2ncn([C@@H]3O[C@H](CO)[C@@H](F)[C@@H]3F)c2n1,Hepatitis C virus,"viral replication, inhibitor",Huh-7,replicon,EC90,> 10 µM
COC(=O)N[C@H](C(=O)N1CCC[C@H]1c1ncc(-c2ccc(-c3ccc(-c4cnc([C@@H]5CCCN5C(=O)[C@@H](NC(=O)OC)C(C)C)[nH]4)cc3)cc2)[nH]1)C(C)C,Hepatitis C virus,"viral replication, inhibitor",GETYPE1A,replicon,EC50,0.05 nM
CCCCCCC/C=C/C(=O)N1C(=O)/C(=C(/C)O)C(=O)C1CO (centres unmarked),Proteus mirabilis,microbial growth,ATCC25933,,MIC,> 200 µg/mL
CC(C)Oc1c(NC(=O)c2ccc(NC(=O)c3ccc(NC(=O)[C@H](CC(N)=O)NC(=O)c4ccc(NC(=O)c5ccc(C#N)cn5)cc4)cc3)c(OC(C)C)c2O)ccc(C(=O)O)c1O,Proteus mirabilis,microbial growth,DSM4479,,MIC,8 µg/mL
